From ChEMBL document CHEMBL4477209, “Indole-2-carboxamide-based MmpL3 Inhibitors Show Exceptional Antitubercular Activity in an Animal Model of Tuberculosis Infection” (J Med Chem, 2016)
≈ marks a conversion by molar mass, not a printed value. Calls of active or inactive are those of the source. The calls are words filed in the database; no cut-off is given here.

Tests used:
[1] = target: T1, Aryl hydrocarbon receptor (Homo sapiens, UniProt P35869); assay: Transactivation of AhR (unknown origin) assessed as upregulation of CYP1A2; format: ADME
T1 sequence (P35869 whole entry): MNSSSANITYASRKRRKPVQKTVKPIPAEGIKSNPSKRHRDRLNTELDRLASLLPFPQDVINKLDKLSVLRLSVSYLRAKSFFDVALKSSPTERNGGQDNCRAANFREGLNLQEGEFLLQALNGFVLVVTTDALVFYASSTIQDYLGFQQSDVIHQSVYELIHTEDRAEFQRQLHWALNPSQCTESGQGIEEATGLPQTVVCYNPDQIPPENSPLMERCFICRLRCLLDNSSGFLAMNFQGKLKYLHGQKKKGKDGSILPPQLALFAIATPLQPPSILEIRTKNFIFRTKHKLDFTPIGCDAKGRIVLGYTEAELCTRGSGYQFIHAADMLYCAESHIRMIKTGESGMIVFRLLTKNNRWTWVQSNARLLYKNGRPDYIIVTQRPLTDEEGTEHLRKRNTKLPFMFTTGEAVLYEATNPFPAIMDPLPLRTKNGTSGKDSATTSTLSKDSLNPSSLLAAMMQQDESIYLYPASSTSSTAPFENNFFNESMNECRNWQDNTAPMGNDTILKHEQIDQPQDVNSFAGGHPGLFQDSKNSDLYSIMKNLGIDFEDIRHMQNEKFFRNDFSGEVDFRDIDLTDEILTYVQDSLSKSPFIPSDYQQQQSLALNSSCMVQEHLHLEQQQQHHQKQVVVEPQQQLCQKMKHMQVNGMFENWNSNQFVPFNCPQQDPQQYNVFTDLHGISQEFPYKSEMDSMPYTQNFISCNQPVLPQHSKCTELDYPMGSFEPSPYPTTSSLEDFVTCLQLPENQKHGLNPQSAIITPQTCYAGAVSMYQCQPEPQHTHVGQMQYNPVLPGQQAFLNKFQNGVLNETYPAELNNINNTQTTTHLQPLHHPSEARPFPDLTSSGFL
Procedure, shortened: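 Nuclear receptor reporter-gene induction assay, with reporters coupled to PXR, CAR or AhR. Compound was tested at 0.1–1, 3 and 8 μg/mL. Positive controls were rifampin for PXR, CITCO for CAR and 3-methylcholanthrene for AhR.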

[2] = test system: Mycobacterium tuberculosis H37Rv; assay: Inhibition of MmpL3 in clinical isolates of drug sensitive Mycobacterium tuberculosis H37Rv after 7 to 14 days by alamar blue assay
[3] = Tmax in BALB/c mouse plasma at 100 mg/kg administered via oral gavage after 0.25 to 24 hrs by LC-MS analysis; format: ADME, organism-based
Procedure, shortened: (§1)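 Female BALB/c mice (20 g) got a single 100 mg/kg oral gavage dose. Three animals were sacrificed per time point at 0, 0.25, 0.5, 1, 2, 4, 8 and 24 h. Cardiac blood was spun at 12 000g, 4 °C for plasma. Lungs were bead-beaten in water and the supernatant taken. Both matrices were quantified by LC-MS/MS with an indole-2-carboxamide internal standard. Parameters came from noncompartmental analysis.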

[4] = test system: Mycobacterium tuberculosis; assay: Antimycobacterial activity against Mycobacterium tuberculosis H37Rv infected in BALB/c mouse model assessed as protection against mouse mortality at 12.5 to 100 mg/kg administered daily via oral gavage for 5 days per week measured after 14 to 28 days post dosage; format: functional, organism-based
[5] = AUClast in BALB/c mouse lung at 100 mg/kg administered via oral gavage after 0.25 to 24 hrs by LC-MS analysis; format: ADME, organism-based; conditions: in vivo
Procedure, shortened: (§2)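 Female BALB/c mice (20 g), single oral gavage dose of 100 mg/kg. Cardiac blood and lungs taken at 0, 0.25, 0.5, 1, 2, 4, 8 and 24 h (n = 3 per time point). Plasma separated by centrifugation; lungs bead-beaten in water and supernatant recovered. Drug quantified by LC-MS/MS against an indole-2-carboxamide internal standard. Parameters derived by noncompartmental analysis.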

[6] = test system: Mycobacterium tuberculosis; assay: Antimycobacterial activity against Mycobacterium tuberculosis H37Rv grown on serum of 100 mg/kg, po treated BALB/c mouse for 30 to 120 mins assessed as reduction in bacterial growth followed by bacterial addition incubated for 7 days by alamar blue reagent based serum inhibition titration assay; format: functional, organism-based
Procedure, shortened: (§3)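 Six-week-old female BALB/c mice (20 g) given one oral dose as suspension in 0.5% CMC in water; isoniazid 10 mg/kg as positive control, vehicle as negative. Serum collected at 30, 60 and 120 min, pooled from three mice per time point, 2-fold serially diluted. 10^4 CFU H37Rv added per well, 7 days at 37 °C. alamarBlue added for 16−18 h, fluorescence read at Ex544/Em590 and plotted against serum titration.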

[7] = AUMClast in BALB/c mouse lung at 100 mg/kg administered via oral gavage after 0.25 to 24 hrs by LC-MS analysis; format: ADME, organism-based; conditions: in vivo; procedure, shortened: as §2
[8] = AUClast in BALB/c mouse plasma at 100 mg/kg administered via oral gavage after 0.25 to 24 hrs by LC-MS analysis; format: ADME, organism-based; design: dose 100 mg/kg, time 0.25-24 hr, route oral; procedure, shortened: as §2
[9] = test system: Mycobacterium tuberculosis; assay: Antimycobacterial activity against Mycobacterium tuberculosis H37Rv infected in BALB/c mouse model assessed as reduction in CFU counts in lung at 100 mg/kg administered daily via oral gavage for 5 days per week measured after 14 days post dosage relative to control; format: functional
Procedure, shortened: (§4)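 Female BALB/c mice, 4-6 weeks old, aerosol-infected with H37Rv (about 10^3 CFU); five mice taken on day 1 for lung implantation CFU. From day 1, 12.5, 25, 50 or 100 mg/kg in 0.5% carboxymethylcellulose by daily oral gavage, 5 days/week. Ethambutol 100 mg/kg as positive control, untreated infected mice as negative, 5 mice per group. Lung homogenates plated on 7H11 selective agar on days 14 and 28.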

[10] = Cmax in BALB/c mouse lung at 100 mg/kg administered via oral gavage after 0.25 to 24 hrs by LC-MS analysis; format: ADME, organism-based; design: dose 100 mg/kg, route oral; procedure, shortened: as §2
[11] = Mean residence time (last) in BALB/c mouse plasma at 100 mg/kg administered via oral gavage by LC-MS analysis; format: ADME, organism-based; procedure, shortened: as §2
[12] = test system: Mycobacterium tuberculosis; assay: Antimycobacterial activity against Mycobacterium tuberculosis H37Rv infected in BALB/c mouse model assessed as reduction in CFU counts in lung at 100 mg/kg administered daily via oral gavage for 5 days per week measured after 28 days post dosage relative to control; format: functional; procedure, shortened: as §4
[13] = Mean residence time (last) in BALB/c mouse lung at 100 mg/kg administered via oral gavage by LC-MS analysis; format: ADME, organism-based; procedure, shortened: as §2
[14] = test system: Mycobacterium tuberculosis; assay: Antimycobacterial activity against Mycobacterium tuberculosis H37Rv infected in BALB/c mouse model assessed as reduction in CFU counts in lung at 200 mg/kg administered daily via oral gavage for 5 days per week measured after 28 days post dosage relative to control; format: functional
Procedure, shortened: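 Bactericidal-dose model in aerosol-infected BALB/c mice given 25, 50, 100 or 200 mg/kg orally in 0.5% carboxymethylcellulose in water for 4 weeks. Lung CFU compared with the count at treatment initiation; survival also recorded.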

[15] = AUMClast in BALB/c mouse plasma at 100 mg/kg administered via oral gavage after 0.25 to 24 hrs by LC-MS analysis; format: ADME, organism-based; conditions: in vivo; procedure, shortened: as §2
[16] = Cmax in BALB/c mouse plasma at 100 mg/kg administered via oral gavage after 0.25 to 24 hrs by LC-MS analysis; format: ADME, organism-based; design: dose 100 mg/kg, route oral; procedure, shortened: as §2
[17] = Tmax in BALB/c mouse lung at 100 mg/kg administered via oral gavage after 0.25 to 24 hrs by LC-MS analysis; format: ADME, organism-based; procedure, shortened: as §1
[18] = Oral bioavailability in BALB/c mouse at 100 mg/kg administered as single dose for 30 to 120 mins followed by Mycobacterium tuberculosis H37Rv addition to compound treated serum incubated for 7 days by alamar blue reagent based serum inhibition titration assay; format: ADME, organism-based; conditions: in vivo; procedure, shortened: as §3

In the case of `Cc1ccc2cc3c(ccc4ccccc43)c3c2c1CC3` [3-METHYLCHOLANTHRENE], the Activity [1] is reported as “Active”.

`C[C@@H]1[C@@H](NC(=O)c2cc3c(Cl)cc(Cl)cc3[nH]2)C[C@H]2C[C@@H]1C2(C)C` gave an MIC90 [2] of 0.086 µM (≈ 0.0314 µg/mL).

Work on `COc1cc(OC)c2cc(C(=O)NC3CCCCCC3)[nH]c2c1` yielded an MIC90 [2] of 3.2 µM (≈ 1.01 µg/mL).

For `CC1(C)[C@H]2CC[C@@]1(C)[C@H](NC(=O)c1cc3c(Cl)cc(Cl)cc3[nH]1)C2`, the MIC90 [2] was 0.043 µM (≈ 0.0157 µg/mL).

For `CCCCCCCCNC(=O)c1cc2c(Cl)cc(Cl)cc2[nH]1`, the MIC90 [2] was over 300 µM.

With `O=C(Nc1nc2ccc(OC(F)(F)F)cc2s1)C1CCCCCC1` the MIC90 [2] was over 300 µM.

In the case of `Cc1cccc2cc(C(=O)NC3CCCCCCC3)[nH]c12`, the MIC90 [2] is reported as 3.5 µM (≈ 0.995 µg/mL).

Molecule `Nc1ccc2[nH]c(C(=O)NC3CCCCCCC3)cc2c1` has an MIC90 [2] of 80 µM (≈ 22.8 µg/mL).

`C[C@@H](NC(=O)c1cc2c(Cl)cc(Cl)cc2[nH]1)C1CCCCC1` showed an MIC90 [2] of 5.9 µM (≈ 2 µg/mL).

In the case of `CC1(C)CCC(NC(=O)c2cc3c(Cl)cc(Cl)cc3[nH]2)CC1`, the Tmax [3] is reported as 2 h, the Activity [4] is reported as “Active” and the AUClast [5] is reported as 18.1 µg·h/g. The Activity [6] was “Active”, the AUMClast [7] was 150 hr2.ug/g and the AUC(0-t) [8] was 5620 ng·h/mL. It also gave an Activity [9] of 0.45 log10CFU, a Cmax [10] of 1300 ng/g and an MRT last [11] of 6.47 h. The Activity [12] was 1.08 log10CFU, the MRT last [13] was 8.3 h and the Activity [14] was “inactive”. The AUMClast [15] was 36.4 hr.hr.ug/ml, the Cmax [16] was 670 ng/mL and the Tmax [17] was 2 h. For the same molecule, the Drug uptake [18] was “Active”.

Work on `O=C(NC1Cc2ccccc2C1)c1cc2c(Cl)cc(Cl)cc2[nH]1` yielded an MIC90 [2] of 0.72 µM (≈ 0.249 µg/mL).

With `CC(C)=CCC/C(C)=C/CNC(=O)c1cc2c(Cl)cc(Cl)cc2[nH]1` the MIC90 [2] was 11 µM (≈ 4.02 µg/mL).

In the case of `O=C(NC1CCC2(CCCCC2)CC1)c1cc2c(Cl)cc(Cl)cc2[nH]1`, the Activity [6] is reported as “inactive”, the MIC90 [2] is reported as 0.005 µM (≈ 0.0019 µg/mL) and the Drug uptake [18] is reported as “Not Active”.

`CCCCCCCNC(=O)c1cc2c(Cl)cc(Cl)cc2[nH]1` gave an MIC90 [2] of over 300 µM.

For `O=C(NC1CCC2(CCCCC2)CC1)c1cc2c(F)cc(F)cc2[nH]1`, the Activity [6] was “inactive”, the MIC90 [2] was 0.003 µM (≈ 0.00104 µg/mL) and the Drug uptake [18] was “Not Active”.

With `Cc1ccc2[nH]c(C(=O)NC3CCCCCC3)cc2c1` the MIC90 [2] was 7.4 µM (≈ 2 µg/mL).

`O=C(NC1CCCCCCC1)c1cc2ccc(Br)cc2[nH]1` showed an MIC90 [2] of 0.09 µM (≈ 0.0314 µg/mL).

Work on `C[C@@H]1[C@H]2C[C@@H](C[C@H]1NC(=O)c1cc3ccc(Br)cc3[nH]1)C2(C)C` yielded an MIC90 [2] of 0.01 µM (≈ 0.00375 µg/mL).

Molecule `Cc1cc(C)c2cc(CNC3CCCCCCC3)[nH]c2c1` has an MIC90 [2] of 0.31 µM (≈ 0.0882 µg/mL).

Work on `O=C(NC12CC3CC(CC(C3)C1)C2)c1cc2ccc(Br)cc2[nH]1` yielded an MIC90 [2] of 0.042 µM (≈ 0.0157 µg/mL).

Work on `CN1C2CCCC1CC(NC(=O)c1cc3c(Cl)cc(Cl)cc3[nH]1)C2` (stereo not given) yielded an MIC90 [2] of 10.9 µM (≈ 3.99 µg/mL).
